Test results from ChEMBL document CHEMBL1148778, “Synthesis and characterization of nonsteroidal glucocorticoid receptor modulators for multiple myeloma” (J Med Chem, 2007).

Legend:
[1] = target: T1, Glucocorticoid receptor (Homo sapiens, UniProt P04150); experiment: Agonist activity at human GR expressed in CV1 cells by GRE activation assay; type: functional, cell-based, CV-1
T1 sequence (P04150 whole entry): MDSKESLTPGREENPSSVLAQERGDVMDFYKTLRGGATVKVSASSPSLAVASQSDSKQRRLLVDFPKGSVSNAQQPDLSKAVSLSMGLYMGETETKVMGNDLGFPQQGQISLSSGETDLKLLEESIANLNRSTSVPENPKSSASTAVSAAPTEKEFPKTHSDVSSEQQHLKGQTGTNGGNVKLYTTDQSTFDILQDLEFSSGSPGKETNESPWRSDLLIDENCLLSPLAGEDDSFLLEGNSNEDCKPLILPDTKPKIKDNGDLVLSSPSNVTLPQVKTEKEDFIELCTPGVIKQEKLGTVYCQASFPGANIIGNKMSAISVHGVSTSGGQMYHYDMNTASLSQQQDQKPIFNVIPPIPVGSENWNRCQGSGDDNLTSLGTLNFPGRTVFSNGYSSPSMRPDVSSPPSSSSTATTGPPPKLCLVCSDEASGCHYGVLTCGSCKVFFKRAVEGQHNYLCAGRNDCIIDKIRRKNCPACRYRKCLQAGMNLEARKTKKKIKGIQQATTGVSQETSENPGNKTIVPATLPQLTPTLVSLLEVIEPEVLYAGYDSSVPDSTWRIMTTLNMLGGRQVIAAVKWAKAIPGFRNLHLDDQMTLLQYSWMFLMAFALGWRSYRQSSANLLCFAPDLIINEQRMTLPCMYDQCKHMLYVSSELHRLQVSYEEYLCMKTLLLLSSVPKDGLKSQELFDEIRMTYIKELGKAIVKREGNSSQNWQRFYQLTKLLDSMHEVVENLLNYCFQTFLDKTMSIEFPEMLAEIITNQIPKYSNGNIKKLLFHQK

[2] = target: T1, Glucocorticoid receptor; experiment: Activity at human GR expressed in NHDFneo cells assessed as inhibition of IL-6 production; type: cell-based
[3] = test system: RPMI-8226; experiment: Antiproliferative activity against human RPMI8226 cells after 4 days; type: functional, cell-based; conditions: RPMI-8226, 96 h
[4] = test system: RPMI-8226; experiment: Antiproliferative activity against human RPMI8226 cells after 4 days relative to Dexamethasone; type: functional
[5] = target: T1, Glucocorticoid receptor; experiment: Binding affinity to GR
[6] = target: T2, Progesterone receptor (Homo sapiens, UniProt P06401); experiment: Binding affinity to PR
T2 sequence (P06401 whole entry): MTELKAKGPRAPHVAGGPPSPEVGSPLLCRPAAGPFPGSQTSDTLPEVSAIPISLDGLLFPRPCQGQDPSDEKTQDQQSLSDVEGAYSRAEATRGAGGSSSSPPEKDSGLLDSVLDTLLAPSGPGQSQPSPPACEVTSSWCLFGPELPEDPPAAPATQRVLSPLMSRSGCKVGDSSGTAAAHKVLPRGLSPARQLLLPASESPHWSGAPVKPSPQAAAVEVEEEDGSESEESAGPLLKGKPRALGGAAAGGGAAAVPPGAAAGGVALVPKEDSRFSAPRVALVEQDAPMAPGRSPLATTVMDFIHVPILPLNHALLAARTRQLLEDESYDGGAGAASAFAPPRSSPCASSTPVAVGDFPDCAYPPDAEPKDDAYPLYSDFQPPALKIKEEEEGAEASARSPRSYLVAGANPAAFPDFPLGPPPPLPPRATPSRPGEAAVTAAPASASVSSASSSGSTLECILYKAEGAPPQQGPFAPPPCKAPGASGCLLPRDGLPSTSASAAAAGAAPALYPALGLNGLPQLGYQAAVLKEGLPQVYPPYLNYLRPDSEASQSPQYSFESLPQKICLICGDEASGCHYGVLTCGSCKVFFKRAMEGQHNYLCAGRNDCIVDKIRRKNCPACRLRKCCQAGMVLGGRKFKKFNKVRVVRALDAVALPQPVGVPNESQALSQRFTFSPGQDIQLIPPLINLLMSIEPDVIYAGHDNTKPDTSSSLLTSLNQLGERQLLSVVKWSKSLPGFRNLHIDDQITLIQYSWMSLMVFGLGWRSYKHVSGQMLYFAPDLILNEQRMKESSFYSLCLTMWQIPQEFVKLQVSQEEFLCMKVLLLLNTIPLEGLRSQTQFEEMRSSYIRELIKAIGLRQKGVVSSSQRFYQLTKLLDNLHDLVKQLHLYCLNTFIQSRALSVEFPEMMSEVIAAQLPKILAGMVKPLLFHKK
Summary of the method: (§1)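 Competitive binding assays on PR and MR. Values are means of at least three separate experiments, each with triplicate determinations, ± SEM. A value without SEM comes from a single determination.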

[7] = target: T3, Mineralocorticoid receptor (Homo sapiens, UniProt P08235); experiment: Binding affinity to MR; summary of the method: as §1
T3 sequence (P08235 whole entry): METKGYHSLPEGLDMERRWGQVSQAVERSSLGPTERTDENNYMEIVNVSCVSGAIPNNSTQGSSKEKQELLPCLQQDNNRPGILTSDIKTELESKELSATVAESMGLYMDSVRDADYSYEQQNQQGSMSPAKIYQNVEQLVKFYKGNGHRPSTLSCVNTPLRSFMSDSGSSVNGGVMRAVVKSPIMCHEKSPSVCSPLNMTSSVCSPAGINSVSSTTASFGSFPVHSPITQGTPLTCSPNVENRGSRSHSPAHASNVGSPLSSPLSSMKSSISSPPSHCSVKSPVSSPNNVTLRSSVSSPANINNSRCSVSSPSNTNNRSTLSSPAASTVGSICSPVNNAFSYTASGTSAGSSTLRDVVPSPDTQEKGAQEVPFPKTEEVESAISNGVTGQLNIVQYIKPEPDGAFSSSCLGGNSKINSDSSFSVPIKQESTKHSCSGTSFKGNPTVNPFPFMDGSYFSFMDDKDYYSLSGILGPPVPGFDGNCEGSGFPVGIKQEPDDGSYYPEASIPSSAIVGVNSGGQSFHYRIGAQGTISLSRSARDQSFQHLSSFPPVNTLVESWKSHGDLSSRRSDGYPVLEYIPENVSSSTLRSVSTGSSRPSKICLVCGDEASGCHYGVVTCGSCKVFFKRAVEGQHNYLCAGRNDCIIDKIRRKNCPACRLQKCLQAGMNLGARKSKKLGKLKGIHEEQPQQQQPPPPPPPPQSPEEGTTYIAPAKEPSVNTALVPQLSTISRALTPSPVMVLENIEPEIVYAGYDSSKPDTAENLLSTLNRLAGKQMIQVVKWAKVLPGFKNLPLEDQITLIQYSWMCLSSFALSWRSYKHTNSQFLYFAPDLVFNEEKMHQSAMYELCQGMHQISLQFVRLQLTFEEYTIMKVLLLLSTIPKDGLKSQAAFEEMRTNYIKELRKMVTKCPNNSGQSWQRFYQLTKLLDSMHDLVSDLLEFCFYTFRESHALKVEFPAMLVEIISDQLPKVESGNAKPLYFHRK

[8] = target: T4, Androgen receptor (Homo sapiens, UniProt P10275); experiment: Binding affinity to AR
T4 sequence (P10275 whole entry): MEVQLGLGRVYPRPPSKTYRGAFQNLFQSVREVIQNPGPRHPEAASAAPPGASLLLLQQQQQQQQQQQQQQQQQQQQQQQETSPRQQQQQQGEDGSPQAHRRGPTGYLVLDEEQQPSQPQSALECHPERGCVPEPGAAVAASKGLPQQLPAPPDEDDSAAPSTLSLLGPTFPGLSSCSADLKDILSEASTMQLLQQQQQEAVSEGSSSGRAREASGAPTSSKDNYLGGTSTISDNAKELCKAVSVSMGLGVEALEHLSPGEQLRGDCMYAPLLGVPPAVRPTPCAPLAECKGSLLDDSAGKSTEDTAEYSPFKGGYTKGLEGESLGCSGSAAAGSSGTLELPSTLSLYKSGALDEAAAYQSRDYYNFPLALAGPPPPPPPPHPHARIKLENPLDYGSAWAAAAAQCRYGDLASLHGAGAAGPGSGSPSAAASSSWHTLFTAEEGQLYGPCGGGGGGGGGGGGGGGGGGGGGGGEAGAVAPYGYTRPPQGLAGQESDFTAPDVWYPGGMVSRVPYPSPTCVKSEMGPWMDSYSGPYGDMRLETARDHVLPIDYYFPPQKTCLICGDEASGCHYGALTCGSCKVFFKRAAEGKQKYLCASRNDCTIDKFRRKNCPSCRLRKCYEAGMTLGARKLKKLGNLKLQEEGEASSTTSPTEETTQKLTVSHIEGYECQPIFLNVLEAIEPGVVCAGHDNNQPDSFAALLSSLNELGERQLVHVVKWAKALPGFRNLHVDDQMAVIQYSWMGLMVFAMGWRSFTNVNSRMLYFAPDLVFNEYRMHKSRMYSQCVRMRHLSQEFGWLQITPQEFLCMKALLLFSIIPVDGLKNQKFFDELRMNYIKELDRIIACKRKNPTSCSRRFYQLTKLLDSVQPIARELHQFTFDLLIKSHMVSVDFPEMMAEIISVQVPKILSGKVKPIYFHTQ

[9] = target: T1, Glucocorticoid receptor; experiment: Antagonist activity at human GR expressed in CV1 cells by GRE activation assay; type: functional, cell-based, CV-1

Row | SMILES | EC50 [1] [nM] | IC50 [2] [nM] | IC50 [3] [nM] | Ki [5] [nM] | Ki [6] [nM] | Ki [7] [nM] | Ki [8] [nM] | EC50 [9] [nM] | Efficacy [4] [%]
1 | COc1c(O)ccc2c1-c1ccc3c(c1/C(=C/c1sccc1C(=O)N1CCCCC1)O2)C(C)=CC(C)(C)N3 | 0.3 | 1 | 16 | – | – | – | – | – | 95
2 | CC/C=C(\C)c1ccsc1/C=C1\Oc2ccc(O)c(OC)c2-c2ccc3c(c21)C(C)=CC(C)(C)N3 | 0.5 | 6.1 | 22 | 4.4 | 57 | 42 | 346 | – | 94
3 | COc1c(O)ccc2c1-c1ccc3c(c1/C(=C/c1sccc1C(O)C(F)(F)F)O2)C(C)=CC(C)(C)N3 (single isomer, unassigned; (+)) | – | – | – | – | – | – | – | 0.2 | –
4 | COc1c(O)ccc2c1-c1ccc3c(c1/C(=C/c1sccc1C#N)O2)C(C)=CC(C)(C)N3 | 0.2 | 0.8 | 14 | – | – | – | – | – | 87
5 | COc1c(O)ccc2c1-c1ccc3c(c1/C(=C/c1sccc1C(C)=O)O2)C(C)=CC(C)(C)N3 | 0.6 | 0.3 | 16 | – | – | – | – | – | 95
6 | COc1c(O)ccc2c1-c1ccc3c(c1/C(=C/c1sccc1C(C)O)O2)C(C)=CC(C)(C)N3 (racemic) | – | – | – | 1.2 | 2290 | 410 | 1530 | 1.3 | –
7 | COc1c(O)ccc2c1-c1ccc3c(c1/C(=C/c1sccc1C(O)C(F)(F)F)O2)C(C)=CC(C)(C)N3 (stereo in doubt; (-)-15) | – | – | – | – | – | – | – | 1.4 | –
8 | COc1c(O)ccc2c1-c1ccc3c(c1/C(=C/c1sccc1C(=O)C1CCCCC1)O2)C(C)=CC(C)(C)N3 | – | – | – | – | – | – | – | 0.4 | –

Second part, led by results:

Row | EC50 [1] [nM] | IC50 [2] [nM] | IC50 [3] [nM] | Ki [5] [nM] | Ki [6] [nM] | Ki [7] [nM] | Ki [8] [nM] | EC50 [9] [nM] | SMILES | Efficacy [4] [%]
9 | – | – | 6.5 | – | – | – | – | – | C[C@@H]1C[C@H]2[C@@H]3CCC4=CC(=O)C=C[C@]4(C)[C@@]3(F)[C@@H](O)C[C@]2(C)[C@@]1(O)C(=O)CO [DEXAMETHASONE] | 100
10 | 1.4 | 1.8 | 27 | – | – | – | – | – | COC(=O)c1ccsc1/C=C1\Oc2ccc(O)c(OC)c2-c2ccc3c(c21)C(C)=CC(C)(C)N3 | 95
11 | – | – | – | – | – | – | – | 0.6 | CCCCC(O)c1ccsc1/C=C1\Oc2ccc(O)c(OC)c2-c2ccc3c(c21)C(C)=CC(C)(C)N3 (racemic) | –
12 | 0.5 | 0.9 | 18 | – | – | – | – | – | COc1c(O)ccc2c1-c1ccc3c(c1/C(=C/c1sccc1CNCC(F)(F)F)O2)C(C)=CC(C)(C)N3 | 96
13 | 5 | 1.1 | 9.9 | 0.6 | 790 | 21 | 290 | – | COc1c(O)ccc2c1-c1ccc3c(c1/C(=C/c1sccc1/C(C)=N/O)O2)C(C)=CC(C)(C)N3 | 96
14 | 0.4 | 0.5 | 16 | – | – | – | – | 1.9 | CCO/N=C(\C)c1ccsc1/C=C1\Oc2ccc(O)c(OC)c2-c2ccc3c(c21)C(C)=CC(C)(C)N3 | 98
15 | 1.6 | 1 | 22 | – | – | – | – | – | COc1c(O)ccc2c1-c1ccc3c(c1/C(=C/c1sccc1COCCO)O2)C(C)=CC(C)(C)N3 | 98
